Measurements published in PubChem BioAssay.
Inconclusive results are not listed.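 How the source made its calls, unless noted: active means RAM network inhibition above 8.4% in each of two replicates, 3 SD over the compound average; inconclusive means above 8.4% inhibition in only one replicate; inactive means 8.4% inhibition or less in each replicate.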

Key:
[1] = S. cerevisiae growth inhibition in permissive medium (OD615), pilot counter-assay for S. cerevisiae lifespan shortening project, permissive growth control (AID 705;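 active means growth inhibition above 25% in both replicates, a cutoff set 3 SD above the mean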); details: OD615, 24 h, at 10 µM, active compounds read high
Procedure, shortened: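 Timing: 24 h exposure, 30 °C / Material: Saccharomyces cerevisiae strain carrying genetically modified DeaD replicative-lifespan system / Signal: OD at 615 nm / Compound: 10 µM single dose, 0.25% DMSO / Medium: SC raffinose/galactose permissive medium / Evaluation: reduction in yeast growth (OD615)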

[2] = S. cerevisiae growth inhibition in restrictive medium, OD615, pilot screen, restrictive growth control, yeast lifespan reduction project (AID 706;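 active means growth inhibition above a set limit, 3 SD over mean compound inhibition, in both replicates, cut at about 43% in these data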;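 further: modified DeaD lifespan yeast strain shifted to restrictive glucose medium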); details: OD615, 48 h, at 10 µM, active compounds read high
Procedure, shortened: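 System: Engineered S. cerevisiae DeaD strain | Detection: OD615 | Buffer or medium: CSMM-D glucose medium | Doses: 10 µM compound, 0.25% DMSO | Timing: 4 h pre-growth plus 48 h compound exposure, 30 °C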

[3] = doxorubicin toxicity protection in MRP-1 cells – H69AR cells, CellTiter-Glo, duplicate, MRP-1 activator project, pilot screen (AID 807;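 active means viability increase at or above a cutoff of the median across tested compounds plus 3 SD, cut at about 8.5% in these data, passing the limit was not always enough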;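 further: compound pretreatment 18-22 h then 72 h combined with doxorubicin; 0% = doxorubicin alone and 100% = vehicle without doxorubicin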); details: H69AR viability with doxorubicin, CellTiter-Glo luminescence; at 10 µM; active compounds read high
[4] = viability of HCT116 without oncogenic beta-catenin – human colon tumor cells, pilot screen (AID 823;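 active means cell viability at or below a set limit in both duplicate runs, the limit being the all-compound median minus 4 SD, cut at about 23% in these data, passing the limit was not always enough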;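 further: 0% = wells killed by 20 µM Hyamine and 100% = untreated DMSO cell wells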); details: HCT116 beta-catenin knockout viability, CellTiter-Glo, 60 h; at 10 µM; active compounds read low
[5] = viability of PTEN-null HCT116 cells – cell-based, HCT116 clonal line, CellTiter-Glo, pilot screen (AID 824;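 active means viability at or below 27.92% in each of two runs, the all-compound median minus 4 SD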;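 further: 0% = 20 µM Hyamine control and 100% = vehicle cell control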); details: HCT116 PTEN-deleted viability, 60 h, at 10 µM, active compounds read low
[6] = RAM pathway blockade in budding yeast – dse1pr::URA3 reporter, 5-FOA selection, pilot screen (AID 869;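 active means inhibition over a set limit, the all-compound mean plus 3 SD, in both replicate runs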;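 further: 0% = DMSO wells with no growth and 100% = 10 µM 1-NA-PP1 with full growth; RAM network block rescues cells from 5-FOA so hits raise OD615 growth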); details: S. cerevisiae dse1pr::URA3 5-FOA growth, OD615, 2 d; at 10 µM; active compounds read high; strain carries analog-sensitive mutant Cbk1 kinase
[7] = RAM signaling pathway blockade in yeast – S. cerevisiae, Pdr1DBD-CYC8 efflux-inhibited sensitized strain, primary screen (AID 1298);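 further: 0% = DMSO untreated cells without growth and 100% = 10 µM 1-NA-PP1 full growth; higher means more yeast growth rescued from 5-FOA killing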; details: S. cerevisiae cbk1-as DSE1-URA3 strain, 5-FOA growth OD615, 2 d; at 50 µM; active compounds read high

COC(=O)c1c(NC(=O)C2CC2)sc2c1CCN(C(C)=O)C2
inactive: growth inhibition [1] -10.8% | growth inhibition [2] -31.3% | viability increase [3] -0.44% | viability [4] 105% | viability [5] 91.6% | inhibition [6] 1.98% | RAM network inhibition [7] -1.38%

O=C(NCCc1ccc(Cl)cc1)c1nnc(Cc2ccc(Cl)cc2)o1
inactive: growth inhibition [1] -3.81% | growth inhibition [2] 3.52% | viability increase [3] 0.2% | viability [4] 103% | viability [5] 103% | inhibition [6] 2.82% | RAM network inhibition [7] 7.52%

CC(C)NS(=O)(=O)c1ccc(CCC(=O)NCc2ccco2)cc1
inactive: growth inhibition [1] -15.3% | growth inhibition [2] -22.4% | viability increase [3] -3.3% | viability [4] 93.1% | viability [5] 97% | inhibition [6] 1.55% | RAM network inhibition [7] -0.53%

COc1ccc(N2CSC3=C(C#N)C(c4cc(OC)ccc4OC)CC(=O)N3C2)c(OC)c1 (configuration not stated)
inactive: growth inhibition [1] -1.38% | growth inhibition [2] 21.7% | viability increase [3] -6.09% | viability [4] 80.5% | viability [5] 82.6% | inhibition [6] 0.54% | RAM network inhibition [7] 2.28%

CC(C)Cn1c(CNC(=O)c2ccccc2)nc2ccccc21
inactive: growth inhibition [1] -4.34% | growth inhibition [2] -13.4% | viability increase [3] -2.23% | viability [4] 99.6% | viability [5] 93.1% | inhibition [6] 0.785% | RAM network inhibition [7] -0.78%

COc1ccc(C)cc1NC(=O)c1cnc2scc(C)n2c1=O
inactive: growth inhibition [1] 9.45% | growth inhibition [2] -0.68% | viability increase [3] -5.49% | viability [4] 87.8% | viability [5] 84.8% | inhibition [6] 3.21% | RAM network inhibition [7] 3.95%

CCC(C)Sc1nc2c(c(=O)[nH]c(=O)n2C)n1Cc1ccccc1Cl (configuration not stated)
inactive: growth inhibition [1] -0.795% | growth inhibition [2] 8.91% | viability increase [3] -1.95% | viability [4] 81.6% | viability [5] 82.2% | inhibition [6] 0.75% | RAM network inhibition [7] 4.89%

O=C(NCCCN1CCC(Cc2ccccc2)CC1)C1CC(=O)N(C2CCCC2)C1 (configuration not stated)
inactive: growth inhibition [1] 1.72% | growth inhibition [2] -13.9% | viability increase [3] -2.03% | viability [4] 88.5% | viability [5] 83.7% | inhibition [6] -0.05% | RAM network inhibition [7] 2.13%

Cc1ccc(-c2nc(CS(=O)(=O)CC(=O)N3CCc4ccccc4C3)c(C)o2)cc1
inactive: growth inhibition [1] -3.42% | growth inhibition [2] -1.55% | viability increase [3] -2.25% | viability [4] 67.4% | viability [5] 68.9% | inhibition [6] 0.555% | RAM network inhibition [7] 7.91%

CC(=O)/C(C(=N)N1CCN(Cc2ccccc2)CC1)=C(\C)O
inactive: growth inhibition [1] -12.7% | growth inhibition [2] -5.25% | viability increase [3] -0.02% | viability [4] 103% | viability [5] 101% | inhibition [6] 2.4% | RAM network inhibition [7] 2.85%

COc1cc(C(=O)Oc2ccccc2N)cc(OC)c1OC
inactive: growth inhibition [1] -19.6% | growth inhibition [2] 11.3% | viability increase [3] -2.84% | viability [4] 102% | viability [5] 96% | inhibition [6] -0.31% | RAM network inhibition [7] 1.19%

COc1ccc(CCNC(=O)CN2CCOc3ccccc32)cc1OC
inactive: growth inhibition [1] -23.7% | growth inhibition [2] 13.9% | viability increase [3] -6.27% | viability [4] 100% | viability [5] 96.8% | inhibition [6] 0.49% | RAM network inhibition [7] 1.27%

CC(C)n1c(C(O)c2ccccc2)nc2ccccc21 (configuration not stated)
inactive: growth inhibition [1] -5.87% | growth inhibition [2] -13.6% | viability increase [3] 0.37% | viability [4] 97.6% | viability [5] 88.1% | inhibition [6] 1.4% | RAM network inhibition [7] 4.24%

CCOC(=O)N1CCN(C(=O)CCSc2ccccc2)CC1
inactive: growth inhibition [1] 2.04% | growth inhibition [2] 2.15% | viability increase [3] 0.84% | viability [4] 99.7% | viability [5] 97% | inhibition [6] 0.07% | RAM network inhibition [7] 0.95%

Cc1ccc(SCC(=O)NCC(C)C)cc1
inactive: growth inhibition [1] -0.86% | growth inhibition [2] 6.93% | viability increase [3] 0.66% | viability [4] 97.1% | viability [5] 102% | inhibition [6] 0.42% | RAM network inhibition [7] 0.68%

CCCCCOC(=O)C1=C(C)NC(=O)NC1c1ccccc1OCC (configuration not stated)
inactive: growth inhibition [1] -2.38% | growth inhibition [2] 11.9% | viability increase [3] -0.2% | viability [4] 69.8% | viability [5] 69.7% | inhibition [6] 0.45% | RAM network inhibition [7] 1.97%

CC(=O)C1=C(O)C(=O)N(c2nnn(C)n2)C1c1cccs1 (configuration not stated)
inactive: growth inhibition [1] -9.56% | growth inhibition [2] -6.22% | viability increase [3] -1.76% | viability [4] 107% | viability [5] 95.8% | inhibition [6] 2.02% | RAM network inhibition [7] 0.72%

O=C1C=C(N(CCO)CCO)C2(CCCCC2)O1
inactive: growth inhibition [1] -14.1% | growth inhibition [2] -18.7% | viability increase [3] -1.83% | viability [4] 90.1% | viability [5] 96% | inhibition [6] 1.23% | RAM network inhibition [7] 2%

Cn1cccc1Cc1nnc(SCC(=O)N2CCCC2)n1CCc1ccccc1
inactive: growth inhibition [1] 1.38% | growth inhibition [2] 16.7% | viability increase [3] -1.41% | viability [4] 103% | viability [5] 102% | inhibition [6] 0.04% | RAM network inhibition [7] 1.63%

COc1ccc(C2(CNC(C)=O)CCOCC2)cc1OC
inactive: growth inhibition [1] -14.1% | growth inhibition [2] -2.29% | viability increase [3] 1.21% | viability [4] 103% | viability [5] 97.8% | inhibition [6] 2.54% | RAM network inhibition [7] -0.32%

COc1cc(NC(=O)c2cc3c(=O)n(C)c4ccccc4c3n2C)cc(OC)c1OC
inactive: growth inhibition [1] 1.8% | growth inhibition [2] 7.94% | viability increase [3] -3.3% | viability [4] 106% | viability [5] 95.7% | inhibition [6] 3.3% | RAM network inhibition [7] 5.77%

Cn1c(Cn2c(=O)sc3ccccc32)nnc1SCC(=O)Nc1cccc(F)c1
inactive: growth inhibition [1] -12% | growth inhibition [2] -5.46% | viability increase [3] -2.58% | viability [4] 97.3% | viability [5] 93.4% | inhibition [6] 1.9% | RAM network inhibition [7] 1.86%

Clc1ccc(Cc2nnc(-c3ccccc3Br)o2)cc1
inactive: growth inhibition [1] 1.55% | growth inhibition [2] -0.37% | viability increase [3] 4.88% | viability [4] 101% | viability [5] 91.3% | inhibition [6] -0.5% | RAM network inhibition [7] 3.39%

CC1CCN(C(=O)c2cc(-c3ccccc3O)on2)CC1
inactive: growth inhibition [1] -10.2% | growth inhibition [2] 9.11% | viability increase [3] -0.44% | viability [4] 108% | viability [5] 91.5% | inhibition [6] 0.335% | RAM network inhibition [7] -2.14%

CCOC(=O)N1CCN(C(c2ccc(C)cc2)c2sc3nc(C)nn3c2O)CC1 (configuration not stated)
inactive: growth inhibition [1] 2.26% | growth inhibition [2] 4.33% | viability increase [3] -0.59% | viability [4] 108% | viability [5] 102% | inhibition [6] 0.185% | RAM network inhibition [7] 0.28%

CN1CCN(C(=O)C2CC(=O)N(c3ccc(F)c(Cl)c3)C2)CC1 (configuration not stated)
inactive: growth inhibition [1] -6.12% | growth inhibition [2] -6.44% | viability increase [3] -0.63% | viability [4] 96% | viability [5] 95.9% | inhibition [6] 2.12% | RAM network inhibition [7] 3.12%

CCC(C)NC(=O)c1ccccc1NC(=O)CN1C(=O)c2ccccc2S1(=O)=O (configuration not stated)
inactive: growth inhibition [1] -17.3% | growth inhibition [2] -18.6% | viability increase [3] 0.23% | viability [4] 105% | viability [5] 95.2% | inhibition [6] 1.33% | RAM network inhibition [7] 5.02%

CCCOC(=O)C1C2C=CC3(CN(c4ccc(Cl)c(F)c4)C(=O)C13)O2 (configuration not stated)
inactive: growth inhibition [1] 4.25% | growth inhibition [2] 0.67% | viability increase [3] -2.67% | viability [4] 93.4% | viability [5] 86.5% | inhibition [6] -0.06% | RAM network inhibition [7] 1.54%

Nc1c(C(=O)NCc2ccccc2)nnn1Cc1ccc(F)cc1
inactive: growth inhibition [1] -1.67% | growth inhibition [2] -11.5% | viability increase [3] -0.8% | viability [4] 98.6% | viability [5] 92.1% | inhibition [6] 1.8% | RAM network inhibition [7] 3.21%

Cc1cccc(Nc2ncnc3nc[nH]c23)c1
inactive: growth inhibition [1] 3.02% | growth inhibition [2] 32.5% | viability increase [3] -1.96% | viability [4] 101% | viability [5] 97.6% | inhibition [6] 2.31% | RAM network inhibition [7] 3.11%

Clc1ccc(C=NC23CN4CN(CN(C4)C2)C3)cc1
inactive: growth inhibition [1] 8.77% | growth inhibition [2] 6.34% | viability increase [3] -1.39% | viability [4] 102% | viability [5] 90.3% | inhibition [6] 1.11% | RAM network inhibition [7] 0.19%

COc1ccc(-c2nc(Cn3c(SCc4cccc(F)c4)nc4ccncc43)c(C)o2)cc1OC
inactive: growth inhibition [1] 4.55% | growth inhibition [2] 30.2% | viability increase [3] -3.1% | viability [4] 69.9% | viability [5] 60.1% | inhibition [6] 1% | RAM network inhibition [7] 3.81%

COc1ccc(-c2nnc(COc3ccc4ccccc4c3)o2)cc1OC
inactive: growth inhibition [1] -7.47% | growth inhibition [2] -22.7% | viability increase [3] -0.12% | viability [4] 99.7% | viability [5] 91.6% | inhibition [6] 1.22% | RAM network inhibition [7] 8.07%

Nc1nc2n(n1)C(c1ccccc1)CC(c1ccc(F)cc1)N2 (configuration not stated)
inactive: growth inhibition [1] -2.32% | growth inhibition [2] 16.9% | viability increase [3] -0.53% | viability [4] 97.9% | viability [5] 98.2% | inhibition [6] 0.145% | RAM network inhibition [7] 0.84%

CCc1ccccc1NC(=O)c1cc(C2CC2)on1
inactive: growth inhibition [1] -12.1% | growth inhibition [2] 6.47% | viability increase [3] -0.65% | viability [4] 93.2% | viability [5] 91.8% | inhibition [6] 0.045% | RAM network inhibition [7] 3.34%

Cc1cccc(N(C(=O)Nc2ccccc2)C2=NCC(C)S2)c1 (configuration not stated)
inactive: growth inhibition [1] -14.6% | growth inhibition [2] -6.9% | viability increase [3] 0.22% | viability [4] 103% | viability [5] 94.4% | inhibition [6] -0.8% | RAM network inhibition [7] 2.52%
